Measurements published in ChEMBL document CHEMBL4354867, “Validation and Characterization of Five Distinct Novel Inhibitors of Human Cytomegalovirus” (J Med Chem, 2020).
Calls of active or inactive are those of the source. The calls are words filed in the database; no cut-off is given here.

Key:
Human betaherpesvirus 5 [1] = assay: Antiviral activity against pp28-luciferase expressing HCMV Towne infected in human HFF cells assessed as reduction in viral replication treated with compound immediately after viral infection at MOI of 1 PFU/cell followed by compound washout after 6 hrs and measured after 3 days by luciferase reporter gene assay; assay type: functional; settings: strain Towne
Method in brief: (§1)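 Time-of-addition in HFFs infected with HCMV Towne (MOI 1). Add-on: compound added at 0, 6, 24 or 48 hpi. Removal: compound added right after infection and washed out after 0, 6, 24 or 48 h. Luciferase read at 72 hpi.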

Human betaherpesvirus 5 [2] = assay: (§2) Antiviral activity against pp28-luciferase harboring UL97 C607Y mutant expressing GCV-resistant HCMV Towne infected in human HFF cells assessed as reduction in viral replication at 1 to 5 uM treated with compound following viral infection at MOI of 0.1 PFU/cell and measured at 72 hrs post infection by luciferase reporter gene assay; assay type: functional, organism-based; settings: strain Towne
Method in brief: (§3)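 HFFs infected with GCV-resistant pp28-luciferase Towne (MOI 0.1), then treated with a compound dilution series. Luciferase, driven by the UL99 late promoter, read in cell lysates at 72 hpi. Data are mean ± SD of triplicates from a single experiment.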

Human betaherpesvirus 5 [3] = assay: Antiviral activity against pp28-luciferase expressing HCMV Towne infected in human HFF cells assessed as reduction in viral replication treated with compound at 24 hrs post viral infection at MOI of 1 PFU/cell and measured after 3 days by luciferase reporter gene assay; assay type: functional, organism-based; settings: strain Towne; method in brief: as §1
Human betaherpesvirus 5 [4] = assay: Antiviral activity against HCMV Towne infected in human HFF cells assessed as reduction in plaque formation treated with compound following viral infection at MOI of 1 PFU/cell and measured at 10 days post-infection in presence of letermovir by crystal violet staining based assay; assay type: functional, organism-based; settings: Human betaherpesvirus 5, strain Towne, 240 h
Human betaherpesvirus 5 [5] = assay: Antiviral activity against HCMV Towne infected in human HFF cells assessed as reduction in viral DNA replication at 5 uM treated with compound following viral infection at MOI of 0.1 PFU/cell by US17 real time PCR analysis; assay type: functional, organism-based; settings: strain Towne
Method in brief: (§4)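 At set time points supernatants were harvested and cells lysed for DNA. Cell-associated viral DNA and supernatant viral DNA quantified by real-time PCR targeting a 151-bp conserved US17 region.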

Human betaherpesvirus 5 [6] = assay: Antiviral activity against HCMV TB40 infected in human HFF cells assessed as reduction in plaque formation treated with compound following viral infection and incubated for 8 to 10 days by crystal violet staining based assay; assay type: functional, organism-based; settings: Human betaherpesvirus 5, TB40, HFF
Human betaherpesvirus 5 [7] = assay: Antiviral activity against HCMV Towne infected in human HFF cells assessed as reduction in plaque formation treated with compound following viral infection and incubated for 8 to 10 days by crystal violet staining based assay; assay type: functional, organism-based; settings: Human betaherpesvirus 5, strain Towne
HFF = assay: Cytotoxicity against human HFF cells assessed as reduction in cell viability incubated for 72 hrs or 10 days by MTT assay; assay type: cell-based
Method in brief: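 MTT assay on uninfected cells exposed to compound for 72 h or 8–10 days, matching the antiviral assay durations. MTT (5 mg/mL stock in PBS) added, then 2–3 h at 37 °C. Formazan absorbance read at 560 nm.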

Human betaherpesvirus 5 [8] = assay: Antiviral activity againstpp28-luciferase expressing HCMV Towne infected in human HFF cells assessed as reduction in viral replication treated with compound following viral infection at MOI of 1 PFU/cells measured after 3 days in presence of GCV by luciferase reporter gene assay; assay type: functional, organism-based; settings: Human betaherpesvirus 5, strain Towne, 72 h
Method in brief: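 HFFs in 96-well plates were infected with pp28-luciferase Towne HCMV, in which luciferase is driven by the UL99 late promoter, at MOI 1. A dose-response of each drug alone gave its EC₅₀. Combinations started at twice each EC₅₀ in DMEM with 4% FBS, followed by two-fold serial dilutions, and were added after infection. Luciferase was read in cell lysates at 72 hpi. The Bliss ratio is observed over expected inhibition.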

Human betaherpesvirus 5 [9] = assay: Inhibition of viral protein expression in HCMV Towne infected in human HFF cells assessed as reduction in IE2 expression at 0.3 to 10 uM treated with compound following viral infection at MOI of 1 PFU/cell measured at 72 hrs post infection by Western blot analysis; assay type: functional, organism-based; settings: strain Towne
Method in brief: (§5)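 HFFs infected with HCMV Towne (MOI 1), then treated with compound. Lysates taken at 72 hpi, equal protein loaded on 8–10% Tris-glycine SDS-PAGE and transferred to PVDF. Primary antibodies overnight at 4 °C, HRP secondary, chemiluminescent detection; β-actin as loading control.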

[10] = Antiviral activity against Mouse Cytomegalovirus Smith (ATCC VR-1399) infected in mouse MEF cells assessed as reduction in plaque formation measured after 3 days by crystal violet staining based assay; assay type: functional, cell-based, Murine cytomegalovirus (strain Smith); settings: mef
Method in brief: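 Plaque reduction with MCMV Smith in mouse embryonic fibroblasts, with compound in a carboxymethylcellulose overlay. Assay ended at 3 days and plaques counted after crystal violet staining.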

Human betaherpesvirus 5 [11] = assay: Antiviral activity against HCMV TB40 infected in human HFF cells assessed as reduction in plaque formation at 0.75 to 10 uM treated with compound following viral infection at […] measured after 8 days by crystal violet staining analysis; assay type: functional, organism-based
Method in brief: (§6)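 HFFs (2 × 10⁵/well) infected with HCMV TB40 at about 100 plaques/well for 90 min. Inoculum removed, then DMEM with 0.5% CMC, 4% FBS and compound added. Incubated at 37 °C; plaques stained with crystal violet and counted at 8 dpi. Experiment repeated three times; one representative shown.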

Human betaherpesvirus 5 [12] = assay: Antiviral activity against GCV-resistant HCMV Towne infected in human HFF cells assessed as reduction in plaque formation treated with compound following viral infection and incubated for 8 to 10 days by crystal violet staining based assay; assay type: functional, organism-based; settings: Human betaherpesvirus 5, strain Towne
Human betaherpesvirus 5 [13] = assay: Inhibition of viral protein expression in HCMV Towne infected in human HFF cells assessed as reduction in IE1 expression at 0.3 to 10 uM treated with compound following viral infection at MOI of 1 PFU/cell measured at 72 hrs post infection by Western blot analysis; assay type: functional, organism-based; settings: strain Towne; method in brief: as §5
Human betaherpesvirus 5 [14] = assay: Antiviral activity against HCMV Towne infected in human HFF cells assessed as reduction in viral DNA yields in the supernatant at 5 uM treated with compound following viral infection at MOI of 0.1 PFU/cell by US17 real time PCR analysis; assay type: functional, organism-based; settings: strain Towne; method in brief: as §4
Human gammaherpesvirus 4 = assay: Antiviral activity against EBV infected in human AKATA cells assessed as reduction in IgG-induced lytic virus replication measured at 48 hrs post-lytic induction by qRT-PCR analysis; assay type: functional, organism-based; settings: human gammaherpesvirus 4, 48 h; read-out: EC50
Human alphaherpesvirus 1 = assay: Antiviral activity against HSV 1 infected in African green monkey Vero cells assessed as reduction in plaque formation incubated for 36 hrs by crystal violet staining based assay; assay type: functional, organism-based; settings: vero
Method in brief: (§7)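 Plaque reduction in Vero cells: virus adsorbed 60 min, then compound added in a carboxymethylcellulose overlay. Plaques counted after 36 h by crystal violet staining.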

Human alphaherpesvirus 2 = assay: Antiviral activity against HSV 2 infected in African green monkey Vero cells assessed as reduction in plaque formation incubated for 36 hrs by crystal violet staining based assay; assay type: functional, organism-based; settings: vero; method in brief: as §7
Human betaherpesvirus 5 [15] = assay: Inhibition of viral protein expression in HCMV Towne infected in human HFF cells assessed as reduction in UL84 expression at 0.1 to 10 uM treated with compound following viral infection at MOI of 1 PFU/cell measured at 72 hrs post infection by Western blot analysis; assay type: functional, organism-based; settings: strain Towne; method in brief: as §5
Human betaherpesvirus 5 [16] = assay: as §2, with “at 0.5” for “at 1”, “to 3” for “to 5”; assay type: functional, organism-based; settings: strain Towne; method in brief: as §3
Human betaherpesvirus 5 [17] = assay: Antiviral activity against HCMV TB40 infected in human HFF cells assessed as reduction in plaque formation at 0.1 to 3 uM treated with compound following viral infection at […] measured after 8 days by crystal violet staining analysis; assay type: functional, organism-based; method in brief: as §6
Human betaherpesvirus 5 [18] = assay: Inhibition of viral protein expression in HCMV Towne infected in human HFF cells assessed as reduction in pp65 expression at 0.1 to 10 uM treated with compound following viral infection at MOI of 1 PFU/cell measured at 72 hrs post infection by Western blot analysis; assay type: functional, organism-based; settings: strain Towne
Method in brief: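 Lysates taken at 72 hpi, equal protein run on SDS-PAGE and transferred to PVDF. Immunoblot for viral proteins (IE1/2, UL84, UL44, pp65) with β-actin as loading reference, chemiluminescent detection.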

Human betaherpesvirus 5 [19] = assay: Inhibition of viral protein expression in HCMV Towne infected in human HFF cells assessed as reduction in IE1 expression at 0.1 to 10 uM treated with compound following viral infection at MOI of 1 PFU/cell measured at 72 hrs post infection by Western blot analysis; assay type: functional, organism-based; settings: strain Towne; method in brief: as §5
Human betaherpesvirus 5 [20] = assay: Antiviral activity against HCMV Towne infected in human HFF cells assessed as reduction in viral DNA yields in the supernatant at 1.5 uM treated with compound following viral infection at MOI of 0.1 PFU/cell by US17 real time PCR analysis; assay type: functional, organism-based; settings: strain Towne; method in brief: as §4
Human betaherpesvirus 5 [21] = assay: Inhibition of viral protein expression in HCMV Towne infected in human HFF cells assessed as reduction in IE2 expression at 0.1 to 10 uM treated with compound following viral infection at MOI of 1 PFU/cell measured at 72 hrs post infection by Western blot analysis; assay type: functional, organism-based; settings: strain Towne; method in brief: as §5
Human betaherpesvirus 5 [22] = assay: Inhibition of viral protein expression in HCMV Towne infected in human HFF cells assessed as reduction in UL44 expression at 0.1 to 10 uM treated with compound following viral infection at MOI of 1 PFU/cell measured at 72 hrs post infection by Western blot analysis; assay type: functional, organism-based; settings: strain Towne; method in brief: as §5
Human betaherpesvirus 5 [23] = assay: Antiviral activity against HCMV Towne infected in human HFF cells assessed as reduction in viral DNA replication at 1.5 uM treated with compound following viral infection at MOI of 0.1 PFU/cell by US17 real time PCR analysis; assay type: functional, organism-based; settings: strain Towne; method in brief: as §4

SMILES	Activity (Human betaherpesvirus 5 [1])	Activity (Human betaherpesvirus 5 [3])	EC50 (Human betaherpesvirus 5 [4])	EC50 (Human betaherpesvirus 5 [6])	EC50 (Human betaherpesvirus 5 [7])	CC50 (HFF)	EC50 (Human betaherpesvirus 5 [8])	EC50 [10]	EC50 (Human betaherpesvirus 5 [12])	EC50 (Human gammaherpesvirus 4)	EC50 (Human alphaherpesvirus 1)	EC50 (Human alphaherpesvirus 2)	other results
CCN1CCN(CCCNC(=O)c2ccc3c(c2)sc2nc(-c4ccc(OC)cc4)cn23)CC1	Active	inactive	610 nM	1210 nM	850 nM	70900 nM	690 nM	Not Active	840 nM	1920 nM	Not Active	Not Active	Activity (Human betaherpesvirus 5 [2]): Active; Activity (Human betaherpesvirus 5 [5]): Active; inhibition (Human betaherpesvirus 5 [9]): Active; Activity (Human betaherpesvirus 5 [11]): Active; inhibition (Human betaherpesvirus 5 [13]): Active; Activity (Human betaherpesvirus 5 [14]): Active
Nc1nc(O)c2ncn(COC(CO)CO)c2n1 [GANCICLOVIR]	–	–	–	–	–	> 200000 nM	–	–	–	–	–	–	–
Nc1c(S(=O)(=O)c2cccs2)c2nc3ccccc3nc2n1Cc1ccccc1	Active	inactive	130 nM	330 nM	390 nM	> 250000 nM	570 nM	Not Active	260 nM	> 10000 nM	Not Active	Not Active	inhibition (Human betaherpesvirus 5 [15]): Active; Activity (Human betaherpesvirus 5 [16]): Active; Activity (Human betaherpesvirus 5 [17]): Active; inhibition (Human betaherpesvirus 5 [18]): Active; inhibition (Human betaherpesvirus 5 [19]): Active; Activity (Human betaherpesvirus 5 [20]): Active; inhibition (Human betaherpesvirus 5 [21]): Active; inhibition (Human betaherpesvirus 5 [22]): Active; Activity (Human betaherpesvirus 5 [23]): Active
